One series has as its system Hepatitis C virus. The series can be described thus: Antiviral activity against HCV genotype 1b infected in human HuH5.2 cells with persistent I389luc-ubi-neo/NS3-3'/5.1 replicon after 72 hrs by luciferase reporter gene assay. It is filed as functional, cell-based, Hepacivirus hominis. To be noted: Huh-5-2, 72 h. The method in brief: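 Huh 5-2 cells carrying the genotype 1b I389luc-ubi-neo/NS3-3'/5.1 replicon were seeded at 6 500 cells/well in Geneticin-free DMEM/10% FCS and left overnight. Compounds from DMSO stocks were added in a four-step 1-to-5 series for the first screen or an eight-step 1-to-2 series for dose-response curves, then 72 h at 37 °C. Luciferase luminescence after lysis, as % of untreated controls, gave EC50; mean of ≥2 experiments.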

A short description of series [1]: Cytotoxicity against human HuH5.2 cells assessed as reduction in cell viability after 72 hrs by MTS assay. It is filed as cell-based, Huh-5-2. The gist of the method: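 Huh 5-2 cells carrying the genotype 1b I389luc-ubi-neo/NS3-3'/5.1 replicon were seeded at 6 500 cells/well in medium without Geneticin one day ahead. Compounds (DMSO stock) were added as 1:5 four-step or 1:2 eight-step dilutions for 72 h at 37 °C.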

Series [2] can be described thus: Inhibition of HCV NS3 helicase DNA unwinding activity using fluorescent DNA substrate by molecular beacon assay. The arrangement: species or system Hepacivirus hominis. The method in brief: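 Molecular beacon unwinding reaction: 25 mM MOPS pH 6.5, 1.25 mM MgCl2, 5% DMSO, 5 µg/ml BSA, 0.01% Tween20, 0.05 mM DTT, 5 nM fluorescent DNA substrate, 12.5 nM NS3h, 1 mM ATP. Duplicate two-fold dilutions spanned 1 mM to 0.78 µM. Data normalised to no-inhibitor and no-enzyme controls; IC50 from variable-slope Hill fit.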

Series [3] in a line: Selectivity index, ratio of CC50 for human HuH5.2 cells to EC50 for HCV genotype 1b infected in human HuH5.2 cells with persistent I389luc-ubi-neo/NS3-3'/5.1 replicon.

Consider `O=S(=O)(NCCN1CCN(CCNS(=O)(=O)c2ccc(Cl)cc2)CC1)c1ccc(Cl)cc1`, for which the EC50 in the series with Hepatitis C virus is above 95.9 µM. The CC50 at 72 h in series [1] was above 95.9 µM. The IC50 in series [2] is 250 µM.

For the molecule `O=S(=O)(NCCCCN1CCN(CCCCNS(=O)(=O)c2ccc(Cl)cc2)CC1)c1ccc(Cl)cc1`, in the series with Hepatitis C virus, the concentration giving a half-maximal response (EC50) came out at 66.7 µM and it took 164 µM to reach the 90% level (EC90). Moreover, the cytotoxic concentration (CC50) at 72 h in series [1] is above 173 µM. Moreover, the “Ratio CC50/EC50” value in series [3] is above 2.5. The molecule also returned an IC50 in series [2] of 790 µM.

For the molecule `O=S(=O)(NCCCN1CCN(CCCNS(=O)(=O)c2cccc3ccccc23)CC1)c1cccc2ccccc12`, in the series with Hepatitis C virus, the half-maximal effective concentration (EC50) was above 172 µM and the EC90 was above 172 µM. The CC50 at 72 h in series [1] was above 172 µM. For the same molecule, in series [2], the IC50 was above 1000 µM.

In series [2], `Cc1ccc2nc(-c3ccc4nc(-c5ccc(N)cc5)sc4c3)sc2c1S(=O)(=O)O` showed an IC50 of 10 µM. This counts as double-digit micromolar.

Molecule `O=C(O)c1ccc(S(=O)(=O)NCCCN2CCN(CCCNS(=O)(=O)c3ccc(C(=O)O)cc3)CC2)cc1` displayed an EC50 with Hepatitis C virus above 176 µM. For the same molecule, the CC50 at 72 h in series [1] was above 176 µM. In addition, the IC50 in series [2] is above 1000 µM.

On to `O=C(CCNS(=O)(=O)c1ccc(-c2ccccc2)cc1)N1CCN(CCCNS(=O)(=O)c2ccc(-c3ccccc3)cc2)CC1`, for which the EC50 in the series with Hepatitis C virus came to 3.03 µM. Further, the half-maximal cytotoxic concentration (CC50) at 72 h in series [1] was 66.9 µM. The “Ratio CC50/EC50” value in series [3] came to 22.1. The molecule further returned an IC50 in series [2] above 1000 µM.

`CCOC(=O)c1ccc(S(=O)(=O)NCCCN2CCN(CCCNS(=O)(=O)c3ccc(C(=O)OCC)cc3)CC2)cc1` came in with an EC50 in the series with Hepatitis C virus of 56.2 µM. Also, the CC50 at 72 h in series [1] is above 160 µM. Moreover, the “Ratio CC50/EC50” value in series [3] is above 2.8. For the same molecule, the IC50 in series [2] is above 1000 µM.

Turning to `O=C(CCNS(=O)(=O)c1ccc(Cl)cc1)N1CCN(CCCNS(=O)(=O)c2ccc(Cl)cc2)CC1`, in the series with Hepatitis C virus, the EC50 was determined as 9.32 µM and the concentration for an effect of 90% (EC90) is 25.9 µM. Also, the CC50 at 72 h in series [1] turned out to be 69.1 µM. The “Ratio CC50/EC50” value in series [3] worked out at 7.4. Also, in series [2], the IC50 is above 1000 µM.

In turn, `CC(C)(C)c1ccc(S(=O)(=O)NCCCN2CCN(CCNS(=O)(=O)c3ccc(C(C)(C)C)cc3)CC2)cc1` displayed an EC50 in the series on Hepatitis C virus of 1.7 µM. In addition, the CC50 at 72 h in series [1] was 5.21 µM. Also, the “Ratio CC50/EC50” value in series [3] is reported as 3.1. This molecule also gave an IC50 in series [2] of 170 µM.

Consider `O=S(=O)(NCCCN1CCN(CCCNS(=O)(=O)c2ccc3ccccc3c2)CC1)c1ccc2ccccc2c1`, for which the EC50 in the series on Hepatitis C virus was found to be 4.9 µM. The CC50 at 72 h in series [1] is 49.9 µM. The “Ratio CC50/EC50” value in series [3] worked out at 10. Also, it took 460 µM to reach half-maximal inhibition in series [2] (IC50).

As for `O=S(=O)(NCCCN1CCN(CCCNS(=O)(=O)c2ccc(-c3ccccc3)cc2)CC1)c1ccc(-c2ccccc2)cc1`, the concentration giving a half-maximal response (EC50) in the series on Hepatitis C virus was determined as 1.2 µM. Besides, in series [1], the CC50 at 72 h turned out to be 4.9 µM. For the same molecule, the “Ratio CC50/EC50” value in series [3] is 3.9. Further, in series [2], the IC50 was 630 µM.

Consider `O=C(O)C1=CC(=C(c2ccc(O)c(C(=O)O)c2)c2ccc(O)c(C(=O)O)c2)C=CC1=O` [AURINTRICARBOXYLIC ACID], for which the IC50 in series [2] was 0.3 µM.

On to `CC(C)(C)c1ccc(S(=O)(=O)NCCCN2CCN(CCCNS(=O)(=O)c3ccccc3)CC2)cc1`, for which a half-maximal response with Hepatitis C virus (EC50) required 3.74 µM. Moreover, the CC50 at 72 h in series [1] came out at 20.5 µM. Besides, the “Ratio CC50/EC50” value in series [3] was found to be 5.5.

In the case of `Cc1ccc2nc(N3C(=O)C(O)=C(C(=O)c4cc5ccccc5o4)C3c3cccc(Oc4ccccc4)c3)sc2c1` (centres undefined), in the series on Hepatitis C virus, the EC50 came to 41.8 µM and the EC90 is above 89.5 µM. Moreover, in series [1], the CC50 at 72 h is above 89.5 µM. For the same molecule, the “Ratio CC50/EC50” value in series [3] is above 2.1.

`O=S(=O)(NCCCN1CCCCC1)c1ccc(Cl)cc1` had an EC50 with Hepatitis C virus of 61.9 µM. Also, the CC50 at 72 h in series [1] was 145 µM. Also, the “Ratio CC50/EC50” value in series [3] was determined as 2.3.

In the series on Hepatitis C virus, `COc1ccc(-c2ccc(/C=N/NC(=O)COc3cc(C)ccc3C)o2)cc1Cl` displayed an EC50 of 26.4 µM and a concentration for an effect of 90% (EC90) above 121 µM. Further, the CC50 at 72 h in series [1] was above 121 µM. For the same molecule, the “Ratio CC50/EC50” value in series [3] is reported as above 4.5.

As for `O=S(=O)(NCCNc1ccc(NCCNS(=O)(=O)c2ccc(Cl)cc2)cc1)c1ccc(Cl)cc1`, the EC50 in the series on Hepatitis C virus is 12.1 µM. Moreover, in series [1], the CC50 at 72 h came to 22 µM. In series [3], the “Ratio CC50/EC50” value is reported as 1.8.

These data come from ChEMBL document CHEMBL4041513, “In silico identification, design and synthesis of novel piperazine-based antiviral agents targeting the hepatitis C virus helicase” (Eur J Med Chem, 2017).
